According to ChEMBL document CHEMBL2321839, “Novel limonene and citral based 2,5-disubstituted-1,3,4-oxadiazoles: a natural product coupled approach to semicarbazones for antiepileptic activity” (Bioorg Med Chem Lett, 2013):
Calls of active or inactive are those of the source. The rule behind the calls is not given here.

Experiments:
Mus musculus [1] = assay: Antiepileptic activity in Swiss albino mouse assessed as protection against maximal-electric shock-induced seizures at 300 mg/kg, ip measured after 0.5 hrs; format: functional, organism-based; set-up: dose 300 mg/kg
Summary of the method: (§1)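 Male Swiss albino mice (18–25 g), compounds given ip at 30, 100 and 300 mg/kg. Seizures induced by maximal electroshock (MES) or subcutaneous pentylenetetrazole (scPTZ). Protection scored at 0.5 and 4.0 h after dosing.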

Mus musculus [2] = assay: Antiepileptic activity in ip dosed Swiss albino mouse assessed as protection against maximal-electric shock-induced seizures after 4 hrs; format: functional; settings: read-out: MED; summary of the method: as §1
Mus musculus [3] = assay: Neurotoxicity against Swiss albino mouse by rotarod test at 300 mg/kg, ip after 4 hrs; format: toxicity, organism-based; set-up: dose 300 mg/kg, route intraperitoneal; settings: in vivo
Summary of the method: (§2)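 Acute neurotoxicity tested by rotorod in male Swiss albino mice (18–25 g) given 30, 100 or 300 mg/kg ip. Read at 0.5 and 4.0 h post-dose. Result is the minimal dose causing toxicity in half or more of the animals; a dash means none up to 300 mg/kg.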

Mus musculus [4] = assay: Neurotoxicity against ip dosed Swiss albino mouse after 0.5 hrs by rotarod test; format: toxicity, organism-based; settings: in vivo; summary of the method: as §2
Rattus norvegicus [5] = assay: Antiepileptic activity in Wistar rat assessed as protection against scSTY-induced seizures at 300 mg/kg, ip measured after 4 hrs; format: functional, organism-based; set-up: dose 300 mg/kg
Summary of the method: (§3)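 Male Wistar rats (100–150 g), compounds given ip at 30, 100 and 300 mg/kg. Seizures induced by subcutaneous strychnine (scSTY). Activity read 0.5 and 4.0 h after dosing. Reported as the minimal dose active in at least half of the animals; a dash means no activity at 300 mg/kg.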

Rattus norvegicus [6] = assay: Antiepileptic activity in Wistar rat assessed as protection against scSTY-induced seizures at 300 mg/kg, ip measured after 0.5 hrs; format: functional, organism-based; set-up: dose 300 mg/kg; summary of the method: as §3
Mus musculus [7] = assay: Antiepileptic activity in Swiss albino mouse assessed as protection against scPTZ-induced seizures at 300 mg/kg, ip measured after 4 hrs; format: functional, organism-based; set-up: dose 300 mg/kg; summary of the method: as §1
Mus musculus [8] = assay: Antiepileptic activity in Swiss albino mouse assessed as protection against scPTZ-induced seizures at 300 mg/kg, ip measured after 0.5 hrs; format: functional, organism-based; set-up: dose 300 mg/kg; summary of the method: as §1
Mus musculus [9] = assay: Neurotoxicity against Swiss albino mouse by rotarod test at 300 mg/kg, ip after 0.5 hrs; format: toxicity, organism-based; set-up: dose 300 mg/kg, route intraperitoneal; settings: in vivo; summary of the method: as §2
Mus musculus [10] = assay: Neurotoxicity against ip dosed Swiss albino mouse after 4 hrs by rotarod test; format: toxicity, organism-based; settings: in vivo; summary of the method: as §2
Mus musculus [11] = assay: Antiepileptic activity in ip dosed Swiss albino mouse assessed as protection against maximal-electric shock-induced seizures after 0.5 hrs; format: functional; settings: read-out: MED; summary of the method: as §1
Mus musculus [12] = assay: Antiepileptic activity in ip dosed Swiss albino mouse assessed as protection against scPTZ-induced seizures after 4 hrs; format: functional; settings: read-out: MED; summary of the method: as §1
Mus musculus [13] = assay: Antiepileptic activity in Swiss albino mouse assessed as protection against maximal-electric shock-induced seizures at 300 mg/kg, ip measured after 4 hrs; format: functional, organism-based; set-up: dose 300 mg/kg; summary of the method: as §1
Rattus norvegicus [14] = assay: Antiepileptic activity in ip dosed Wistar rat assessed as protection against scSTY-induced seizures after 4 hrs; format: functional; settings: read-out: MED; summary of the method: as §3
Rattus norvegicus [15] = assay: Antiepileptic activity in Wistar rat assessed as GABA level in cerebellum per 100 mg at 100 mg/kg ip after 2 hrs (reference value: 23.48+/- 2.48 ug); format: functional; settings: route intraperitoneal
Rattus norvegicus [16] = assay: Antiepileptic activity in Wistar rat assessed as GABA level in medulla oblangata per 100 mg at 100 mg/kg ip after 2 hrs (reference value: 31.86 +/- 4.65 ug); format: functional, Medulla oblongata; settings: route intraperitoneal
Rattus norvegicus [17] = assay: Antiepileptic activity in Wistar rat assessed as GABA level in midbrain per 100 mg at 100 mg/kg ip after 2 hrs (reference value: 35.42 +/- 2.14 ug); format: functional; settings: route intraperitoneal
Rattus norvegicus [18] = assay: Neurotoxicity in Wistar rat at 30 mg/kg, po measured at 4 hrs by rotarod test; format: toxicity, organism-based; set-up: dose 30 mg/kg, route oral; settings: in vivo
Summary of the method: (§4)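 Neurotoxicity assessed in Wistar rats (100–150 g) after a 30 mg/kg oral dose, read at 0.25, 0.5, 1, 2 and 4 h.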

Rattus norvegicus [19] = assay: Neurotoxicity in Wistar rat at 30 mg/kg, po measured at 2 hrs by rotarod test; format: toxicity, organism-based; set-up: dose 30 mg/kg, route oral; settings: in vivo; summary of the method: as §4
Rattus norvegicus [20] = assay: Neurotoxicity in Wistar rat at 30 mg/kg, po measured at 1 hr by rotarod test; format: toxicity, organism-based; set-up: dose 30 mg/kg, route oral; settings: in vivo; summary of the method: as §4
Rattus norvegicus [21] = assay: Neurotoxicity in Wistar rat at 30 mg/kg, po measured at 0.5 hrs by rotarod test; format: toxicity, organism-based; set-up: dose 30 mg/kg, route oral; settings: in vivo; summary of the method: as §4
Rattus norvegicus [22] = assay: Neurotoxicity in Wistar rat at 30 mg/kg, po measured at 0.25 hrs by rotarod test; format: toxicity, organism-based; set-up: dose 30 mg/kg, route oral; settings: in vivo; summary of the method: as §4
Rattus norvegicus [23] = assay: Antiepileptic activity in Wistar rat assessed as protection against maximal electric shock-induced seizures at 30 mg/kg, po measured at 4 hrs; format: functional
Summary of the method: (§5)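 Single oral dose of 30 mg/kg in Wistar rats (100–150 g), tested by MES challenge at 0.25, 0.5, 1, 2 and 4 h.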

Rattus norvegicus [24] = assay: Antiepileptic activity in Wistar rat assessed as protection against maximal electric shock-induced seizures at 30 mg/kg, po measured at 2 hrs; format: functional; summary of the method: as §5
Rattus norvegicus [25] = assay: Antiepileptic activity in Wistar rat assessed as protection against maximal electric shock-induced seizures at 30 mg/kg, po measured at 1 hr; format: functional; summary of the method: as §5
Rattus norvegicus [26] = assay: Antiepileptic activity in Wistar rat assessed as protection against maximal electric shock-induced seizures at 30 mg/kg, po measured at 0.5 hrs; format: functional; summary of the method: as §5
Rattus norvegicus [27] = assay: Antiepileptic activity in Wistar rat assessed as protection against maximal electric shock-induced seizures at 30 mg/kg, po measured at 0.25 hrs; format: functional; summary of the method: as §5

Compound	Activity (Mus musculus [1])	minimal effective dose (Mus musculus [2]) [mg/kg]	Activity (Mus musculus [3])	MTC (Mus musculus [4]) [mg/kg]	Activity (Rattus norvegicus [5])	Activity (Rattus norvegicus [6])	Activity (Mus musculus [7])	Activity (Mus musculus [8])	Activity (Mus musculus [9])	MTC (Mus musculus [10]) [mg/kg]	minimal effective dose (Mus musculus [12]) [mg/kg]	Activity (Mus musculus [13])	minimal effective dose (Rattus norvegicus [14]) [mg/kg]	also measured
C=C(C)[C@@H]1CC=C(C)/C(=N/NC(=O)Nc2nnc(-c3ccc(C)cc3)o2)C1	inactive	300	Non-toxic	300	inactive	inactive	inactive	inactive	–	–	–	–	–	–
CC(C)=CC/C=C(/C)C/C=N/NC(=O)Nc1nnc(-c2ccc(C)cc2)o1	inactive	300	Non-toxic	–	inactive	inactive	inactive	inactive	Non-toxic	300	–	–	–	–
C=C(C)[C@@H]1CC=C(C)/C(=N/NC(=O)Nc2nnc(-c3ccccc3)o2)C1	inactive	300	–	–	inactive	inactive	inactive	inactive	Non-toxic	300	–	–	–	–
CC(C)=CC/C=C(/C)C/C=N/NC(=O)Nc1nnc(-c2ccc(Cl)cc2)o1	–	300	Non-toxic	–	inactive	inactive	inactive	inactive	Non-toxic	–	–	–	–	minimal effective dose (Mus musculus [11]): 100 mg/kg
CC(C)=CC/C=C(/C)C/C=N/NC(=O)Nc1nnc(-c2ccc(F)cc2)o1	inactive	300	–	–	inactive	inactive	–	inactive	Non-toxic	–	300	–	–	–
CC(C)=CC/C=C(/C)C/C=N/NC(=O)Nc1nnc(-c2ccccc2O)o1	inactive	–	–	300	inactive	inactive	–	inactive	–	–	300	inactive	–	–
CC(C)=CC/C=C(/C)C/C=N/NC(=O)Nc1nnc(-c2ccc(O)cc2)o1	inactive	300	Non-toxic	–	–	inactive	–	inactive	Non-toxic	–	300	–	300	Activity (Rattus norvegicus [15]): 28.25 µg; Activity (Rattus norvegicus [16]): 34.42 µg; Activity (Rattus norvegicus [17]): 52.82 µg
CC(C)=CC/C=C(/C)C/C=N/NC(=O)Nc1nnc(-c2ccccc2)o1	inactive	–	–	–	inactive	inactive	inactive	inactive	Non-toxic	300	–	inactive	–	–
O=C1NC(=O)C(c2ccccc2)(c2ccccc2)N1 [PHENYTOIN]	–	30	–	100	–	inactive	inactive	inactive	–	100	–	–	100	minimal effective dose (Mus musculus [11]): 30 mg/kg; Activity (Rattus norvegicus [18]): Non-toxic; Activity (Rattus norvegicus [19]): Non-toxic; Activity (Rattus norvegicus [20]): Non-toxic; Activity (Rattus norvegicus [21]): Non-toxic; Activity (Rattus norvegicus [22]): Non-toxic; Activity (Rattus norvegicus [23]): 0%; Activity (Rattus norvegicus [24]): 75%; Activity (Rattus norvegicus [25]): 50%; Activity (Rattus norvegicus [26]): 50%; Activity (Rattus norvegicus [27]): 75%
CC(C)=CC/C=C(/C)C/C=N/NC(=O)Nc1nnc(-c2cccc(O)c2)o1	inactive	–	Non-toxic	300	inactive	inactive	inactive	inactive	–	–	–	inactive	–	–
C=C(C)[C@@H]1CC=C(C)/C(=N/NC(=O)Nc2nnc(-c3cccc(O)c3)o2)C1	inactive	–	Non-toxic	300	inactive	inactive	–	inactive	–	–	300	inactive	–	–
C=C(C)[C@@H]1CC=C(C)/C(=N/NC(=O)Nc2nnc(-c3ccccc3O)o2)C1	inactive	300	–	–	inactive	inactive	inactive	inactive	Non-toxic	300	–	–	–	–
COc1ccc(-c2nnc(NC(=O)N/N=C/C/C(C)=C\CC=C(C)C)o2)cc1	inactive	–	Non-toxic	–	–	inactive	inactive	inactive	Non-toxic	–	–	inactive	300	–
C=C(C)[C@@H]1CC=C(C)/C(=N/NC(=O)Nc2nnc(-c3ccc(OC)cc3)o2)C1	inactive	300	Non-toxic	–	–	inactive	–	inactive	Non-toxic	–	300	–	300	–
C=C(C)[C@@H]1CC=C(C)/C(=N/NC(=O)Nc2nnc(-c3ccc(Cl)cc3)o2)C1	–	300	Non-toxic	–	–	inactive	–	inactive	Non-toxic	–	300	–	300	minimal effective dose (Mus musculus [11]): 100 mg/kg
